Fewer inactive variants are shown than the library holds.
B1: tRNA (parent)
chain: GUUCCGUUGGCGUAAUGGUAACGCGUCUCCCUCCUAAGGAGAAGACUGCGGGUUCGAGUCCCGUACGGAACG

Variants of: B1
Assay: yeast fitness relative to wild type (ratio to wild type); higher = fitter; tRNA-Arg(CCU), competitive growth, 37 C, YPD
Procedure, shortened: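 Genotype frequency changes were the basis for Darwinian fitness relative to wild type. The frequencies came from 100-nucleotide paired-end sequencing of gene amplicons from the start population and each end population of pooled yeast strains with tRNA-Arg(CCU) gene variants at the native locus. Competition ran in YPD at 37°C for 24 hours in six replicates, genotypes needed ≥ 100 starting reads, and estimates < 0.5 were set to 0.5.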

Going from C46G U53C to C46U U59A C61G C66U, the yeast fitness falls from 0.903 to 0.649.

Going from C46G U64A to A45C G51C U54C A57G, the yeast fitness falls from 0.889 to no more than 0.5.

First: C46A G63U
Second: C46A G63A
The yeast fitness of the first is lower: 0.764 for the first, 0.949 for the second.

Going from C46G G50A C62A to A45U C49U A65U, the yeast fitness rises from 0.603 to 0.755.

First: A45G G50C
Second: C46G A57U C66U
The yeast fitness of the first is higher: 0.637 for the first, 0.608 for the second.

Compared with C46U A65G, A45G G58A G63A is lower in yeast fitness: 0.877 for the first, 0.727 for the second.

Going from A45U G67C to A45U C46A C60G, the yeast fitness falls from 0.738 to 0.521.

Compared with U47C G63C C66U, U47A C61U is higher in yeast fitness: no more than 0.5 for the first, 0.948 for the second.

Going from U47A G50C to A45G C46A A69U, the yeast fitness rises from 0.69 to 0.768.

First: A45G C66U A69C
Second: C46A G58U
The yeast fitness of the first is lower: 0.598 for the first, 0.907 for the second.

First: U47C G52C
Second: C46G C49U G67U
The yeast fitness of the first is lower: 0.612 for the first, 0.671 for the second.

First: A45U U54A C55G
Second: C46A C55A G63A
The yeast fitness of the first is lower: no more than 0.5 for the first, 0.575 for the second.

Going from C46A C66A to C46A C66U, the yeast fitness rises from 0.688 to 0.985.

Compared with A45U U54C C66G G67C, C46G G48A G58C is higher in yeast fitness: no more than 0.5 for the first, 1.15 for the second.

Compared with U47C G63C, A45G A57G is higher in yeast fitness: 0.769 for the first, 0.943 for the second.

First: U47A G56A
Second: A45G G56C
The yeast fitness of the first is higher: 0.964 for the first, 0.604 for the second.

Going from A45G C61A to A45C G56A C62U, the yeast fitness rises from 0.635 to 0.711.

Compared with C46U A57G C66A, A45G U47A is higher in yeast fitness: no more than 0.5 for the first, 0.91 for the second.

Compared with C46G C49U G68C, A45U C49G A65U is lower in yeast fitness: 0.653 for the first, 0.599 for the second.

First: C46U G48A G56A
Second: A45U G51C
The yeast fitness of the first is higher: 0.848 for the first, 0.538 for the second.

Compared with A45U G51A, A45U U54A is lower in yeast fitness: 0.919 for the first, 0.702 for the second.

Going from U47A C49G A69U to A45C G52A, the yeast fitness rises from 0.577 to 0.731.

First: C46A C49A
Second: C46A G56A
The yeast fitness of the first is lower: 0.601 for the first, 1.01 for the second.

Going from C46A G56C to U47C G58A, the yeast fitness rises from 0.642 to 0.986.

First: A45U
Second: A45G
The yeast fitness of the first is lower: 0.99 for the first, 0.991 for the second.

First: C46A G50A C60G G63C
Second: C46U A65C C66U
The yeast fitness of the first is lower: no more than 0.5 for the first, 0.721 for the second.

Going from A45C G56C U64C to U47G C66U, the yeast fitness rises from 0.555 to 0.691.

First: U47G C66G
Second: U47C C49U
The yeast fitness of the first is lower: 0.517 for the first, 0.987 for the second.

Compared with U47C C49A, C46A C60G is higher in yeast fitness: 0.65 for the first, 0.684 for the second.

First: A45U U53G
Second: A45U U53A
The yeast fitness of the first is lower: no more than 0.5 for the first, 0.723 for the second.

U47G C60G C62A A65G and U47A G48C G56A cannot be ordered by yeast fitness: no more than 0.5 for the first, no more than 0.5 for the second.

Compared with U47C U59A A65C A70C, C46A C55G G67U is higher in yeast fitness: no more than 0.5 for the first, 0.699 for the second.

First: C46U C49U C66U
Second: C46U G67A
The yeast fitness of the first is lower: 0.806 for the first, 0.986 for the second.

First: C46U G67U
Second: A45U G63A
The yeast fitness of the first is higher: 0.869 for the first, 0.843 for the second.

Going from U47C C60A C61G A69U to A45U U64G, the yeast fitness rises from no more than 0.5 to 0.721.

First: C46U G63A
Second: A45C U64C
The yeast fitness of the first is lower: 0.769 for the first, 0.941 for the second.

First: U47C U53A
Second: C46A G56U A57G
The yeast fitness of the first is lower: 0.604 for the first, 0.665 for the second.

First: A45U G67U A69G
Second: U47C C60A
The yeast fitness of the first is lower: 0.536 for the first, 0.603 for the second.

Compared with U47C G51C U59C, A45C U47G A57G is higher in yeast fitness: no more than 0.5 for the first, 0.605 for the second.

First: C46G C55U A57C C61G
Second: A45U C49G A70C
The yeast fitness of the first is lower: no more than 0.5 for the first, 0.65 for the second.

Compared with U47A A70C, C46G C62U is higher in yeast fitness: 0.842 for the first, 0.982 for the second.

First: C46G C62G
Second: A45G C55U
The yeast fitness of the first is higher: 0.786 for the first, 0.704 for the second.

Compared with A45G C55G, C46G G63C C66A is lower in yeast fitness: 0.562 for the first, no more than 0.5 for the second.

Compared with U47G A70C, C46A C61G A69C is lower in yeast fitness: 0.685 for the first, 0.501 for the second.

Compared with C46A C61G A69G, C46A G68C is higher in yeast fitness: 0.551 for the first, 0.78 for the second.

First: C46A G68U
Second: U47C A69U
The yeast fitness of the first is lower: 0.824 for the first, 1.08 for the second.

Going from C46G A70G to C46G A70U, the yeast fitness falls from 1.03 to 0.976.

Going from C46G A70C to C46U G50A, the yeast fitness rises from 0.923 to 0.965.

Compared with A45U C55U A69G, A45G G58A A69U is higher in yeast fitness: no more than 0.5 for the first, 0.738 for the second.

Compared with U47C U53C A57C, A45G U53G is higher in yeast fitness: no more than 0.5 for the first, 0.586 for the second.

Going from C46G G56A to U47C C55U, the yeast fitness falls from 1.03 to 0.796.

Compared with U47C C55A, U47C C55G is higher in yeast fitness: 0.699 for the first, 0.733 for the second.

Compared with U47C C61U A65U C66U, C46U U59C C62G A65U is higher in yeast fitness: no more than 0.5 for the first, 0.557 for the second.

Compared with U47C A70C, U47C A70U is lower in yeast fitness: 1.07 for the first, 0.955 for the second.

Compared with C46U A57G, C46U A57C is lower in yeast fitness: 0.994 for the first, 0.638 for the second.

Compared with A45C U54C C66U, C46G U54C is higher in yeast fitness: 0.606 for the first, 0.697 for the second.

Compared with C46A C60G C62U A69C, U47C C55U G68C is higher in yeast fitness: no more than 0.5 for the first, 0.517 for the second.

First: C46A C55U
Second: C46A C55A
The yeast fitness of the first is higher: 0.758 for the first, 0.562 for the second.

First: C46G C61U
Second: C46G C61A
The yeast fitness of the first is higher: 1.05 for the first, 0.678 for the second.

First: A45U G58A
Second: C46A G58U G68A
The yeast fitness of the first is lower: 0.907 for the first, 0.932 for the second.

Going from C46A G52A G58C to C46G C62G G67U, the yeast fitness falls from 0.742 to 0.542.

Compared with U47C G50A, C46A G68C A69G is lower in yeast fitness: 0.99 for the first, no more than 0.5 for the second.

Compared with U47C G68A, A45U C62G C66G is lower in yeast fitness: 0.876 for the first, no more than 0.5 for the second.

First: C46U G56A
Second: C46U G56C
The yeast fitness of the first is higher: 0.978 for the first, 0.698 for the second.

Going from A45G G68A to C46A U53C, the yeast fitness falls from 0.973 to 0.865.

First: C46U U59A
Second: C46A A57U G68C
The yeast fitness of the first is higher: 0.877 for the first, 0.543 for the second.

First: C46U G52A
Second: C46U G52C
The yeast fitness of the first is higher: 0.729 for the first, 0.614 for the second.

Compared with C46A C49U G63C, U47A G48C G51A C61A is lower in yeast fitness: 0.694 for the first, no more than 0.5 for the second.

Going from A45C U59C to U47A C55G C61U, the yeast fitness falls from 0.874 to 0.522.

Compared with C46U G56A C61G, C46G C49U A69U is higher in yeast fitness: no more than 0.5 for the first, 1.04 for the second.

Compared with U47A C55G, U47C C62U is higher in yeast fitness: 0.684 for the first, 0.944 for the second.

Going from C46A G58C C66U to A45U A57C, the yeast fitness falls from 0.998 to 0.617.

First: A45C U54C
Second: U47G A57G
The yeast fitness of the first is lower: 0.69 for the first, 0.7 for the second.

First: U47G A57U
Second: C46G G52C
The yeast fitness of the first is lower: no more than 0.5 for the first, 0.585 for the second.

Going from C46G G52A to C46U C55U C61G, the yeast fitness falls from 0.843 to no more than 0.5.

Going from A45U C49U C61G to C46U C49A C62U, the yeast fitness falls from 0.582 to 0.555.

First: U47A G48C G67C
Second: C46G C60G
The yeast fitness of the first is lower: 0.538 for the first, 0.715 for the second.

First: C46U U47A G68C
Second: C46A U64C
The yeast fitness of the first is lower: 0.558 for the first, 0.986 for the second.

Going from A45C G63C U64C to U47C G58A G67A, the yeast fitness rises from no more than 0.5 to 0.584.

A45U C46G A70U and C46U C55A G56C A65G cannot be ordered by yeast fitness: no more than 0.5 for the first, no more than 0.5 for the second.

Compared with C46A G52A G63C, A45C G58U is higher in yeast fitness: 0.555 for the first, 0.675 for the second.

Compared with A45U C49U, U47C G52A C61G is lower in yeast fitness: 1.07 for the first, no more than 0.5 for the second.

Compared with C46A C61U A70C, A45G G58C is higher in yeast fitness: 0.861 for the first, 0.958 for the second.

Variant A45G G63A G68A has a yeast fitness of 0.536.

— the RNAGym collection of RNA variant scans (doi:10.1126/science.aae0568)
